According to article PMC8669716 (ACS Pharmacology & Translational Science, 2021):

What was measured:
SCLC cell line NCI-H510A = test: SCLC cell viability; type: cell-based; conditions: Homo sapiens, 240 h, read-out: EC50 viability NCI-H510A
[1] = cited from earlier work
[2] = molecular target: T1, human recombinant LSD1 enzyme (Homo sapiens, UniProt O60341); test: LSD1 HTRF assay; type: biochemical
AML cell line TF-1a = test: AML cell viability; type: cell-based; conditions: for EC50: TF-1a, read-out: EC50 viability, AML cell lines
SCLC patients = conditions: cited from earlier work
[3] = molecular target: T1, human recombinant LSD1 enzyme; test: LSD1 peroxidase; type: biochemical
[4] = molecular target: T2, human recombinant LSD2 enzyme (Homo sapiens, UniProt Q8NB78); test: LSD2 HTRF assay; type: biochemical; conditions: read-out: LSD2 inhibition
T2 sequence (Q8NB78 1-822): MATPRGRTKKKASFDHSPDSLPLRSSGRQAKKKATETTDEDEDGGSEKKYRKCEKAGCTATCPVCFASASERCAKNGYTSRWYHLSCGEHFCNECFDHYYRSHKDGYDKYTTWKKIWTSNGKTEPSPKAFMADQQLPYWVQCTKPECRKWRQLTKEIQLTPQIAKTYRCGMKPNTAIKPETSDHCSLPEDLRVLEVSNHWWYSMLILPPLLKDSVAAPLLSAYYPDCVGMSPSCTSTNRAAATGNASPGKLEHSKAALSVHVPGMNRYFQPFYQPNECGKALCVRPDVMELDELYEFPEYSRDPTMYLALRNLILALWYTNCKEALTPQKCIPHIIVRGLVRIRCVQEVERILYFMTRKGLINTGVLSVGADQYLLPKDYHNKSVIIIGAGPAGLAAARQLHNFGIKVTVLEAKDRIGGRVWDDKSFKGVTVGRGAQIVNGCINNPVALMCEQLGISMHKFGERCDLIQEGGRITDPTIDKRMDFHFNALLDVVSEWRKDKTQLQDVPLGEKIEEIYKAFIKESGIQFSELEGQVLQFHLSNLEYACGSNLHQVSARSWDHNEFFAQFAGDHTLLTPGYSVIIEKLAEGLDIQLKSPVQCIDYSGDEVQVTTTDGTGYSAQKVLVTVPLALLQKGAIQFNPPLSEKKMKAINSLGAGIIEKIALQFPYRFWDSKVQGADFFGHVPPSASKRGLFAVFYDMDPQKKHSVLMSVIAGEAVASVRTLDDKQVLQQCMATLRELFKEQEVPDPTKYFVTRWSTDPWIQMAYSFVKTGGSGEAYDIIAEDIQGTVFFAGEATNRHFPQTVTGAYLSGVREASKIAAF

[5] = Stability in aqueous buffer; type: physicochemical; conditions: aqueous buffer at 37 °C, LCMS, day 6
How it was run: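 A 20 mM DMSO solution of test compound was diluted with PBS and held at 37 °C. Samples were analysed by LCMS at T = 0, 4 and 6 days, using one of three compound-specific HPLC method conditions.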

[6] = test system: CD11b induction in THP-1 cells; test: AML differentiation: CD11b by flow cytometry; type: cell-based; conditions: THP-1, 0.02 to 2000 nM, 96 h
LSD1 in NCI-H510A cells = LSD1 in NCI-H510A cells (Homo sapiens, UniProt O60341); test: LSD1 target engagement; type: cell-based; conditions: 24 h, 2000, 200, 20 and 2 nM
[7] = molecular target: recombinant LSD1 / GFI1B SNAG domain peptide interaction (Homo sapiens, UniProt O60341); test: GFI1B-peptide/LSD1 interaction assay; type: binding; conditions: 2 μM, 200 nM, 20 nM and 2 nM
[8] = molecular target: INSM1/LSD1 interaction in NCI-H510A cells (Homo sapiens, UniProt O60341); test: INSM1/LSD1 interaction ELISA on NCI-H510A lysates; type: cell-based; conditions: 24 h, 2000, 200, 20 and 2 nM
[9] = test system: GRP gene expression in NCI-H510A cells; test: GRP gene expression by qRT-PCR; type: cell-based; conditions: 6 days, 2000, 200, 20 and 2 nM
How it was run: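 NCI-H510A SCLC cells (mycoplasma-free) seeded at 0.5 million per 5 mL complete RPMI-1640 (10% FBS, 2 mM l-glutamine). They were treated with test compound at 2000, 200, 20 and 2 nM for 6 days at 37 °C, 5% CO2. Pellets of 0.5 million cells were PBS-washed and stored at −80 °C, then total RNA was extracted for qRT-PCR of GRP; N = 1, n = 3.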

[10] = molecular target: T1, human recombinant LSD1 enzyme; conditions: incubation at 10-fold IC50, 100-fold dilution
RR-AML patients = conditions: cited from earlier work
LSD1 in MV(4;11) cells = LSD1 in MV(4;11) cells (Homo sapiens, UniProt O60341); test: LSD1 target engagement; type: cell-based; conditions: 24 h, 2000, 200, 20 and 2 nM

SMILES: COc1ccc(-c2c(-c3ccc(C#N)c(F)c3)nc(N3CCC(N)CC3)n(C)c2=O)cc1F [pulrodemstat]
- EC50 (SCLC cell line NCI-H510A): 0.00177 µM
- half-life ([1]; humans): ≈ 70 h
- adverse events reported ([1]; monotherapy): Thrombocytopenia and neutropenia events

SMILES: O=C(O)c1ccc(CN2CCC(CN[C@@H]3C[C@H]3c3ccccc3)CC2)cc1 [GSK-2879552]
- fold less active than iadademstat in the LSD1 HTRF assay [2]: 491 fold
- fold less active than iadademstat in the (TF-1a) AML viability assays (AML cell line TF-1a): 849 fold
- G3/4 encephalopathy (SCLC patients): 10%

SMILES: C/C(=N\NC(=O)c1cccc(S(=O)(=O)N2CCN(C)CC2)c1)c1cc(Cl)ccc1O [seclidemstat]
- IC50 ([2]; LSD1 IC50, HTRF assay): 1.3 µM
- IC50 [3]: 2.4 µM
- inhibition at 10 µM [4]: < 50%
- T = 6 days purity (parent compound remaining) [5]: 72%
- EC50 (SCLC cell line NCI-H510A): 0.184 µM
- induction of CD11b marker [6]: does not induce the CD11b marker
- LSD1 TE (LSD1 in NCI-H510A cells): did not show any significant LSD1 TE at the concentrations tested
- disruption of LSD1/GFI1B interaction [7]: does not disrupt the LSD1/GFI1B interaction
- disruption of LSD1/INSM1 PPI [8]: totally inactive
- effect on GRP expression [9]: does not impact GRP expression
- recovery of LSD1 activity upon jump dilution [10]: 62%

SMILES: CN1CCN(C(=O)[C@H](CCCN[C@@H]2C[C@H]2c2ccc(F)cc2)NC(=O)c2ccc(-n3ccnn3)cc2)CC1 [bomedemstat]
- fold less active than iadademstat in the LSD1 HTRF assay [2]: 174 fold
- fold less active than iadademstat in the (TF-1a) AML viability assays (AML cell line TF-1a): 345 fold

SMILES: N[C@H]1CC[C@H](N[C@@H]2C[C@H]2c2ccccc2)CC1 [iadademstat]
- EC50 (SCLC cell line NCI-H510A): 0.00016 µM
- effect on GRP expression [9]: most potently inhibits the expression of the neuroendocrine biomarker (including at 2 nM)
- safety and tolerability (RR-AML patients): safe and well-tolerated

SMILES: c1ccc([C@@H]2C[C@H]2NC2CCNCC2)cc1 [OG-668]
- EC50 (SCLC cell line NCI-H510A): 0.00117 µM
- LSD1 TE (LSD1 in MV(4;11) cells): high LSD1 TE at all concentrations tested
- disruption of LSD1/GFI1B interaction [7]: shows reduction of the LSD1/GFI1B interaction in the 2 μM to 2 nM range
- disruption of LSD1/INSM1 PPI [8]: reduction of the LSD1/INSM1 interaction at all four concentrations
- effect on GRP expression [9]: reduce GRP expression at all concentrations

SMILES: NNCCc1ccccc1 [phenelzine]
- T = 6 days purity (parent compound remaining) [5]: 4%
- EC50 (AML cell line TF-1a): > 2 µM
- EC50 (SCLC cell line NCI-H510A): > 2 µM

SMILES: C#CCN(C)Cc1ccccc1 [pargyline]
- EC50 (AML cell line TF-1a): > 2 µM
- EC50 (SCLC cell line NCI-H510A): > 2 µM
